The source made the active and inactive calls. The calls are words filed in the database; no cut-off is given here.
Columns and labels:
Human alphaherpesvirus 1 [1] = assay: Antiviral activity against Herpes simplex virus type 1 infected in rabbit kidney monolayer cells assessed as reduction in viral titer; type: functional, organism-based
[2] = Immunosuppressive activity in H-2d alloantigen-sensitized C57B1/6 (H-2b) mouse spleen effector T cells assessed as inhibition of effector T cell-induced DBA/2 (H-2d) mouse [51Cr]-labeled P815 cell lysis by measuring lysed cells at 100 ug/mL after 4 hrs by [51Cr] release assay relative to control; type: functional
How it was run: (§1)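 C57B1/6 (H-2^b) mice sensitized ip with 30–50 × 10^6 P815 mastocytoma cells (DBA/2-passaged). Spleens pooled from 5–7 mice taken 10 days later. Effectors mixed 50:1 with 51Cr-labeled P815 targets in RPMI 1640/Hepes with 10% heat-inactivated calf serum plus compound. Incubated 4 h at 37 °C in 83% N2/10% CO2/7% O2. Supernatant 51Cr counted, run in quadruplicate. % specific lysis computed from spontaneous and water-lysis controls, then expressed as % of untreated control.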

[3] = Immunosuppressive activity in H-2d alloantigen-sensitized C57B1/6 (H-2b) mouse spleen effector T cells assessed as inhibition of effector T cell-induced DBA/2 (H-2d) mouse [51Cr]-labeled P815 cell lysis by measuring lysed cells at 10 ug/mL after 4 hrs by [51Cr] release assay relative to control; type: functional; how it was run: as §1
[4] = Immunosuppressive activity in H-2d alloantigen-sensitized C57B1/6 (H-2b) mouse spleen effector T cells assessed as inhibition of effector T cell-induced DBA/2 (H-2d) mouse [51Cr]-labeled P815 cell lysis by measuring lysed cells at 1 ug/mL after 4 hrs by [51Cr] release assay relative to control; type: functional; how it was run: as §1
[5] = Immunosuppressive activity in C57B1/6 mouse spleen effector T cells assessed as ratio of effector T cell to DBA/2 mouse [51Cr]-labeled P815 cell giving 50% specific lysis at 100 ug/mL after 5 days by [51Cr] release assay in presence of B6D2(F1) mouse spleen cells (reference value: 6 no unit); type: functional
How it was run: (§2)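 Normal C57B1/6 spleen cells (10 × 10^6) cocultured 5 days at 37 °C (83% N2/10% CO2/7% O2) with 0.5 × 10^6 B6D2F1 spleen cells as antigen and compound at 100 μg/mL. Medium was RPMI 1640 with 20% fetal calf serum and gentamycin, using at least 12 cultures per concentration. Pooled cells were then mixed with 51Cr-P815 targets at various ratios (≥3 replicates/ratio) for 3 h at 37 °C. Lysis was plotted against ratio; lytic unit = cells giving 50% lysis of 25 × 10^3 targets.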

[6] = Immunosuppressive activity in C57B1/6 mouse spleen effector T cells assessed as recovery of number of T cell required to give 50% lysis of 25 X 10^3 DBA/2 mouse [51Cr]-labeled P815 cells treated on day 4 of 5 days culture system measured after day 5 by [51Cr] release assay in presence of B6D2(F1) mouse spleen cells relative to control; type: functional
How it was run: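 Alloantigen coculture was the same: C57B1/6 spleen cells plus B6D2F1 stimulator cells, 5 days at 37 °C. Here compound was added on day 4 rather than at culture start. On day 5, cells were pooled and assayed against 51Cr-P815 targets for 3 h. Lytic units (cells giving 50% lysis of 25 × 10^3 targets) recovered per culture were expressed as percent of control.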

[7] = Immunosuppressive activity in C57B1/6 mouse spleen effector T cells assessed as effect on number of IgM-anti sheep erythrocyte antibody plaque forming cells per culture at 100 ug/culture after 5 days in presence of sheep erythrocytes (reference value: 6440 +/- 2255 PFC/culture); type: functional
[8] = Immunosuppressive activity in C57B1/6 mouse spleen effector T cells assessed as effect on number of IgM-anti sheep erythrocyte antibody plaque forming cells per culture at 10 ug/culture after 5 days in presence of sheep erythrocytes (reference value: 6440 +/- 2255 PFC/culture); type: functional
[9] = Immunosuppressive activity in C57B1/6 mouse spleen effector T cells assessed as effect on number of IgM-anti sheep erythrocyte antibody plaque forming cells per culture at 1 ug/culture after 5 days in presence of sheep erythrocytes (reference value: 6440 +/- 2255 PFC/culture); type: functional
Human alphaherpesvirus 1 [10] = assay: Antiviral activity against Herpes simplex virus type 1 infected in mouse assessed as mean survival time at 150 mg/kg, sc tid administered for 4 days (reference value: 8.3 days); type: functional; conditions: route subcutaneous
How it was run: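 HSV-1-infected mice dosed subcutaneously three times daily on days 0–4. Vehicle-dosed infected mice served as controls. Read-out was mean survival time in days.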

[11] = Immunosuppressive activity in C57B1/6 mouse spleen effector T cells assessed as inhibition of effector T cell-induced DBA/2 mouse [51Cr]-labeled P815 cell lysis at 100 ug/mL after 5 days by [51Cr] release assay in presence of B6D2(F1) mouse spleen cells relative to control; type: functional; conditions: C57B1/6, P815, Spleen, 120 h; how it was run: as §2
[12] = Cytotoxicity against C57B1/6 (H-2b) mouse spleen effector T cells assessed as decrease in cell number at 1 to 100 ug/mL after 4 hrs relative to control; type: cell-based
[13] = Cytotoxicity against C57B1/6 mouse spleen effector T cells assessed as decrease in cell number at 100 ug/mL after 5 days relative to control; type: cell-based; conditions: 120 h
Human alphaherpesvirus 1 [14] = assay: Antiviral activity against Herpes simplex virus type 1 infected in rabbit kidney monolayer cells assessed as reduction in viral titer at 25 ug/mL relative to control; type: functional
Human alphaherpesvirus 1 [15] = assay: Antiviral activity against Herpes simplex virus type 1 infected in mouse assessed as mean survival time at 200 mg/kg, sc tid administered for 4 days (reference value: 8.3 days); type: functional; conditions: route subcutaneous

Structure (SMILES)	Activity (Human alphaherpesvirus 1 [1])	Specific lysis, % of untreated control [2] [%]	Specific lysis, % of untreated control [3] [%]	Specific lysis as % of untreated control [4] [%]	Ratio [5]	Activity [6] [%]	PFC [7]	PFC [8]	PFC [9]	MST (Human alphaherpesvirus 1 [10]) [days]	inhibition at 100 µg/mL [11] [%]	Activity [12]	Activity [13]	fold change (FC) (Human alphaherpesvirus 1 [14])	MST (Human alphaherpesvirus 1 [15]) [days]
CC(=O)OC[C@H]1O[C@@H]2[C@@H](Oc3nc(=O)n(C)c(=O)n32)[C@@H]1OC(C)=O	Active	93	103	95	8.5	90	8720	5933	5240						
Cn1c(=O)nc2n(c1=O)[C@@H]1O[C@H](CO)[C@@H](O)[C@@H]1O2		92	88	100		90	7107	4853	4227	5.4	90	Non-toxic	Non-toxic		
CC(=O)OC[C@H]1O[C@@H](n2c(=O)[nH]c(=O)n(C)c2=O)[C@@H](OC(C)=O)[C@@H]1OC(C)=O	inactive	88	96	96	10.5	90	10040	4307	4907						
CN1CN([C@H]2C[C@H](O)[C@@H](CO)O2)C(=O)NC1=O		73	88	90	7.2	90								10	18
Cn1c(=O)[nH]c(=O)n([C@@H]2O[C@H](CO)[C@@H](O)[C@@H]2O)c1=O	inactive	93	98	94		90	6293	5520	6240		84	Non-toxic	Non-toxic		
